Laboratory results reported in ChEMBL document CHEMBL1275277, “Synthesis of bioactive polyheterocyclic ring systems as 5α-reductase inhibitors” (Eur J Med Chem, 2010).

Legend:
Rattus norvegicus [1] = assay: Acute toxicity in sc dosed albino rat; type: organism-based; conditions: in vivo
Method in brief: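 Male albino rats were injected with increasing doses of each agent. LD50 and LD90, the doses killing 50% and 90% of the animals, were calculated by a published method.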

Rattus norvegicus [2] = assay: Inhibition of 5-alpha-reductase activity in sc dosed Sprague-Dawley rat assessed as effect on serum steroid level administered on postnatal third day measured after 7 weeks of age by radioimmunoassay; type: functional
Method in brief: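 Male Sprague–Dawley rats, 12 per group, given compound sc in 5% Tween 80 in water from postnatal day 3 until 7 weeks of age. Vehicle-treated negative control; anastrozole as positive control. Serum testosterone and DHT measured by RIA after ether extraction, using specific antisera and tritiated tracer, 24 h at 4 °C. Levels read from a standard curve and compared with vehicle controls to give ED50.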

Rattus norvegicus [3] = assay: Inhibition of 5-alpha-reductase activity in sc dosed Sprague-Dawley rat assessed as effect on serum steroid level administered on postnatal third day measured after 7 weeks of age by radioimmunoassay relative to anastrozole; type: functional

CCOC(=O)C1=NN(c2ccc(C)cc2)C2=NC3=C(CN(CC)C/C3=C\c3ccc(C)cc3)C(c3ccc(C)cc3)N12 (configuration not stated)
LD50 (Rattus norvegicus [1]): 224.33 µg/kg
LD90 (Rattus norvegicus [1]): 514.33 µg/kg
ED50 (Rattus norvegicus [2]): 1 µg/kg
fold change (FC) (Rattus norvegicus [3]): 1.09

CCN1CC2=C(N=C3N(c4ccc(C)cc4)N=C(C(=O)Nc4ccccc4)N3C2c2ccc(C)cc2)/C(=C/c2ccc(C)cc2)C1 (configuration not stated)
LD50 (Rattus norvegicus [1]): 236.28 µg/kg
LD90 (Rattus norvegicus [1]): 417.34 µg/kg
ED50 (Rattus norvegicus [2]): 0.925 µg/kg
fold change (FC) (Rattus norvegicus [3]): 1.178

CCN1CC2=C(N=C3N(c4ccccc4)N=C(C(=O)Nc4ccccc4)N3C2c2ccc(C)cc2)/C(=C/c2ccc(C)cc2)C1 (configuration not stated)
LD50 (Rattus norvegicus [1]): 6534.45 µg/kg
LD90 (Rattus norvegicus [1]): 1950.12 µg/kg
ED50 (Rattus norvegicus [2]): 0.432 µg/kg
fold change (FC) (Rattus norvegicus [3]): 2.523

CCN1CC2=C(N=C3N(c4ccc(Cl)cc4)N=C(C(C)=O)N3C2c2ccc(C)cc2)/C(=C/c2ccc(C)cc2)C1 (configuration not stated)
LD50 (Rattus norvegicus [1]): 312.34 µg/kg
LD90 (Rattus norvegicus [1]): 735.34 µg/kg
ED50 (Rattus norvegicus [2]): 0.856 µg/kg
fold change (FC) (Rattus norvegicus [3]): 1.273

CCN1CC2=C(NC(=S)NC2c2ccc(C)cc2)/C(=C/c2ccc(C)cc2)C1 (configuration not stated)
LD50 (Rattus norvegicus [1]): 222.23 µg/kg
LD90 (Rattus norvegicus [1]): 434.76 µg/kg
ED50 (Rattus norvegicus [2]): 1.88 µg/kg
fold change (FC) (Rattus norvegicus [3]): 0.5798

CCN1CC2=C(N=C3N(c4ccccc4)N=C(C(C)=O)N3C2c2ccc(C)cc2)/C(=C/c2ccc(C)cc2)C1 (configuration not stated)
LD50 (Rattus norvegicus [1]): 257.23 µg/kg
LD90 (Rattus norvegicus [1]): 419.23 µg/kg
ED50 (Rattus norvegicus [2]): 0.911 µg/kg
fold change (FC) (Rattus norvegicus [3]): 1.196

CCN1C/C(=C\c2ccc(C)cc2)c2nc3[nH]c(=S)[nH]c(=O)c3c(-c3ccc(C)cc3)c2C1
LD50 (Rattus norvegicus [1]): 447.88 µg/kg
LD90 (Rattus norvegicus [1]): 937.34 µg/kg
ED50 (Rattus norvegicus [2]): 0.795 µg/kg
fold change (FC) (Rattus norvegicus [3]): 1.371

CCN1C/C(=C\c2ccc(C)cc2)c2nc3nc4n(c(=O)c3c(-c3ccc(C)cc3)c2C1)C(=O)CS4
LD50 (Rattus norvegicus [1]): 516.56 µg/kg
LD90 (Rattus norvegicus [1]): 1148.5 µg/kg
ED50 (Rattus norvegicus [2]): 0.766 µg/kg
fold change (FC) (Rattus norvegicus [3]): 1.423

CCOC(=O)C1=NN(c2ccc(Cl)cc2)C2=NC3=C(CN(CC)C/C3=C\c3ccc(C)cc3)C(c3ccc(C)cc3)N12 (configuration not stated)
ED50 (Rattus norvegicus [2]): 0.441 µg/kg
fold change (FC) (Rattus norvegicus [3]): 2.472

CC(C)(C#N)c1cc(Cn2cncn2)cc(C(C)(C)C#N)c1 [ANASTROZOLE]
LD50 (Rattus norvegicus [1]): 2.415 µg/kg
LD90 (Rattus norvegicus [1]): 3.69 µg/kg
ED50 (Rattus norvegicus [2]): 1.09 µg/kg
